The list is a sample of the results.
PGC1a Ac signal: compounds raising PGC1a acetylation signal, primary screen, PGC1a modulator project, cell-based, U2OS, AlphaScreen, signal-increasing mode; actives 0.21% (n = 350,000); activation, % at 15.6 µM; AID 651723, 2012; overnight;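 active = every replicate reaching activation of at least 50%, whatever the mean replicate activation; inconclusive = replicates that disagree or another doubt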;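 also: hits raise the AlphaScreen acetylation signal above neutral controls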
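Incubation: overnight compound treatment, 37 °C. System: U2OS cells transduced with flag-tagged PGC1a and GCN5 acetyltransferase. Detection: AlphaScreen lysate read. Compound: single-point compound dosing.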
Hep G6PC suppr: suppressors of forskolin-stimulated G6PC mRNA, dose response, PGC-1a acetylation activator project, cell-based, hepatocytes, RT-qPCR, cherry-picked samples; G6PC suppression (normalized activity, % of positive control; higher = more suppression), % at 26 µM; shares compounds with PGC1a Ac signal; 240 tested, under 10 active; primary mouse hepatocytes;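 active = dose curves showing G6PC suppression whose half-maximal dose is at most twice the top valid dose; inconclusive = flat curves with moderate negative activity, or unreliable fits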;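 also: G6PC expression relative to GAPDH housekeeping gene as delta delta Ct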
Hep PCK1 suppr: suppression of PCK1 mRNA in primary hepatocytes, dose response, PGC-1a acetylation activator project, cell-based, primary mouse hepatocytes, RT-qPCR, cherry-pick; shares compounds with PGC1a Ac signal; forskolin-stimulated; PCK1 expression decrease, unspecified at 26 µM; 230 tested, under 10 active; AID 743465, 2014;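 active = compounds lowering PCK1 expression whose fitted half-maximal concentration is at most twice the top tested dose; inconclusive = flat fit with moderate opposite-direction effect, or poor fit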;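 also: higher delta delta Ct means lower PCK1 expression so positive values indicate hits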
Hep PGC-1a down: suppression of PGC-1a mRNA in primary hepatocytes, dose response, PGC-1a acetylation activator project, cell-based, primary mouse hepatocytes, RT-qPCR, cherry-pick | shares compounds with PGC1a Ac signal | PGC-1a mRNA qPCR, forskolin; top dose 26 µM | max activity (PGC-1a expression decrease), % | 240 tested, under 10 active | AID 743467, 2014;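 active = compound lowering PGC-1a expression with fitted half-maximal concentration at most twice its top tested dose; inconclusive = flat curve with moderate opposite-direction effect, or poor fit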
Numbers stand for hits; 0 = inactive; ? = inconclusive.

SMILES	PGC1a Ac signal	others
COC(=O)c1cc(CN2C(=O)c3ccccc3C2=O)c(O)c([N+](=O)[O-])c1	0
CC1=C(C(=O)OCc2ccc3c(c2)OCO3)C(c2ccccc2)NC(=O)N1 (stereo unspecified)	0
CCN1CCN(c2ncc(C(=O)Nc3cc(Cl)ccc3OC)c3ccccc23)CC1	0	Hep G6PC suppr=0;Hep PCK1 suppr=?;Hep PGC-1a down=0
Cc1noc(C)c1S(=O)(=O)Nc1ccc2c(c1)C(=O)N([C@@H](C)CO)C[C@@H](C)[C@@H](CN(C)CC1CCCCC1)OCCCC[C@@H](C)O2	0
O=C(Nc1cccc(F)c1)C1CCN(S(=O)(=O)c2cccc3nonc23)CC1	0
CCOC(=O)C1=C(NC(=O)c2ccc(Br)o2)Nc2ccccc2N=C1	0
CC(C)c1ccc(/C=N/NC(=O)C2CCCC2)cc1	0
Cc1noc(C)c1NC(=O)N(C)C[C@H]1OCCCC[C@@H](C)Oc2ccc(NC(=O)Cc3ccccc3)cc2C(=O)N([C@@H](C)CO)C[C@@H]1C	0
CC(=O)Nc1ccc(C(=O)OC2CCOC2=O)cc1 (stereo unspecified)	0
COc1ccc(S(=O)(=O)N2CCOCC2)cc1NC(=O)CCNC(=O)c1ccc(Cl)cc1	76	Hep G6PC suppr=0;Hep PCK1 suppr=0;Hep PGC-1a down=?
Nc1[nH]ncc1N=Nc1ccc(Cl)cc1	65
CC(C)CC#Cc1ccc2c(c1)O[C@H](CN(C)Cc1ccccc1)[C@@H](C)CN([C@H](C)CO)S2(=O)=O	0
C=CCNc1nnc(SC2CC(=O)N(c3ccc(OC)cc3)C2=O)s1 (stereo unspecified)	74.6
CCCCN(CC)CCCNC(=O)c1cc2c(=O)n(CC)c3ccccc3c2s1	?	Hep G6PC suppr=0;Hep PCK1 suppr=0;Hep PGC-1a down=0
CCC(=O)N(C)C[C@@H]1Oc2ncc(-c3ccc(C(=O)N(C)C)cc3)cc2C(=O)N([C@H](C)CO)C[C@@H]1C	0
CO[C@@H]1CN(C)C(=O)c2ccc(NS(C)(=O)=O)cc2OC[C@@H](C)N(Cc2nccs2)C[C@@H]1C	0
C[C@@H]1CN([C@H](C)CO)C(=O)c2cc(NS(=O)(=O)c3cccs3)ccc2O[C@@H]1CN(C)S(=O)(=O)c1ccc(F)cc1	0
CCS(=O)(=O)c1ccc2oc(Nc3ccccc3Br)nc2c1	0
CC[C@H](C)[C@H](NC(=O)c1ccc(Cl)cc1)C(=O)OCC(=O)c1ccc2c(c1)NC(=O)CO2	0
COc1ccccc1NC(=O)/C=C1\SCC(=O)N1C	0
CC(=O)c1cccc(N(C(=O)Cn2nnc3ccccc32)C(C(=O)NCc2ccccc2)c2ccccn2)c1 (stereo unspecified)	?	Hep G6PC suppr=0;Hep PCK1 suppr=0;Hep PGC-1a down=0
CC(=O)c1cccc(N(C(=O)c2cnccn2)C(C(=O)NCc2ccccc2)c2ccco2)c1 (stereo unspecified)	96	Hep G6PC suppr=0;Hep PCK1 suppr=0;Hep PGC-1a down=0
CO[C@H]1CN(C)C(=O)c2cc(NC(C)=O)ccc2OC[C@@H](C)N(CC2CCCCC2)C[C@@H]1C	0
CCOC(=O)c1[nH]c(C)c(C(=O)Nc2cc(Cl)ccc2C)c1C	77.8
COc1ccc(C(=O)C(CN2CCOCC2)c2ccccc2)cc1F (stereo unspecified)	0
SMILES	PGC1a Ac signal	others
C=C1C(=O)[C@]23C[C@H]1CCC2[C@@]1(C)C(C[C@@H]3O)[C@](C)(C(=O)OC)CC[C@@H]1O (stereo partly specified)	0
O=C(O)c1ccc(N/N=C/C(Br)=C/c2ccccc2)cc1	54.0
Cc1ccc(CNC(=O)CCS(=O)(=O)c2cc3c(cc2Cl)NC(=O)CO3)cc1	0
O=C(COCc1cc(-c2ccc3c(c2)OCO3)on1)Nc1cccnc1	94	Hep G6PC suppr=0;Hep PCK1 suppr=0;Hep PGC-1a down=?
CC(=O)c1cccc(-n2nnnc2SCC(=O)NNC(=O)C(C)C)c1	0
COc1cccc(C(=O)Nn2cnnc2)c1OC	0
O=C(CCc1nc2ccccc2c(=O)[nH]1)OCC(=O)N1CCc2ccccc21	0
Cc1ccc(S(=O)(=O)Nc2ccc3c(c2)C(=O)N([C@H](C)CO)C[C@@H](C)[C@@H](CN(C)C(=O)NC(C)C)OCCCC[C@H](C)O3)cc1	0
C[C@H]1CN([C@@H](C)CO)S(=O)(=O)c2ccc(-c3ccccc3)cc2O[C@@H]1CN(C)Cc1cccc(F)c1	0
Cc1cc(=O)[nH]c(SCC(=O)N2CCc3ccccc3C2)n1	0
O=C(Nc1ccc(-c2noc(CCc3ccccc3)n2)cc1)c1cccnc1	131	Hep G6PC suppr=0;Hep PCK1 suppr=0;Hep PGC-1a down=0
COc1ccc(S(=O)(=O)N2CCC(C(=O)N3CCC(C(N)=O)CC3)CC2)cc1Cl	0
O=C(Nc1ccc(F)cc1)N1CCN(c2nc3ccccc3s2)CC1	?	Hep G6PC suppr=0;Hep PCK1 suppr=?;Hep PGC-1a down=0
O=C(CCCn1c(=O)[nH]c2cc(Cl)ccc2c1=O)NCCC1=CCCCC1	73	Hep G6PC suppr=0;Hep PCK1 suppr=?;Hep PGC-1a down=0
CC(=O)Nc1cccc(-c2ccnc3c2CC(C)(C(=O)Nc2ccc4c(c2)OCO4)O3)c1 (stereo unspecified)	70
COc1ccccc1OCCn1cc(/C=N/NC(=O)c2ccncc2)c2ccccc21	0
Cc1cc(C)n(-c2ccc(Cl)c(C(=O)OCC(N)=O)n2)n1	0
O=C(OCc1cnc(Cl)s1)c1cccs1	0
CCCCCCCCCCCCS[C@H]1CS(=O)(=O)C[C@@H]1O	0
O=C(COC(=O)c1ccco1)NCc1ccc2c(c1)OCO2	0
Cc1cc(C)c2nc(N(CCCN(C)C)C(=O)c3ccc(S(=O)(=O)N4CCCCCC4)cc3)sc2c1	64	Hep G6PC suppr=0;Hep PCK1 suppr=0;Hep PGC-1a down=0
COc1ccc2c3c(n(C)c2c1)[C@H](CO)NCC31CCN(Cc2cc(-c3ccccc3)on2)CC1	0
Cc1cccc2cc(CN(Cc3ccc(F)cc3)Cc3nnnn3C3CCCC3)c(=O)[nH]c12	0
COc1ccccc1-c1ccc2c(c1)O[C@@H](CN(C)Cc1ccc3c(c1)OCO3)[C@@H](C)CN([C@H](C)CO)S2(=O)=O	64
O=C(O)c1cc(N2CCCCC2)ccn1	0
SMILES	PGC1a Ac signal	others
COc1ccc(C#Cc2cnc3c(c2)C(=O)N([C@H](C)CO)C[C@H](C)[C@H](CN(C)S(=O)(=O)c2cccs2)O3)cc1OC	61
CCN(CC)Cc1c(O)ccc2c([N+](=O)[O-])c(C)n(-c3ccc(OC)cc3)c12	0
CC(C)Cn1cnc2c(N)nc3ccccc3c21	0
NC(=O)c1oc2ccccc2c1NC(=O)C1CC(=O)N(c2ccccc2)C1 (stereo unspecified)	0
O=C(COc1ccccc1)N1CCN=C1SCc1ccccc1	0
Cc1ccc2oc(-c3ccc(NC(=O)c4cccnc4)cc3)nc2c1	73	Hep G6PC suppr=0;Hep PCK1 suppr=0;Hep PGC-1a down=0
CC(=O)Nc1ccc(Nc2ncnc3c2cnn3-c2ccc(C)cc2C)cc1	131	Hep G6PC suppr=0;Hep PGC-1a down=0
CCCCn1c(=O)[nH]c(=O)c2c1nc(-c1ccc(OCCC)c(OCC)c1)n2C	0
